Calls of active or inactive are those of the source.
Assays:
Format in all cases: functional, cell-based
BT-549 = assay: Growth inhibition of human BT549 cells at 10^-5 M incubated for 48 hrs by sulforhodamine B assay
Method in brief: (§1)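 Run in the NCI59 one-dose cell-line screen, with each compound tested at a single concentration of 1 × 10−5 M.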

T47D = assay: Growth inhibition of human T47D cells at 10^-5 M incubated for 48 hrs by sulforhodamine B assay
Method in brief: (§2)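 Tested at a single concentration of 1 × 10−5 M as part of the NCI59 cell-line one-dose screen.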

Hs-578T = assay: Growth inhibition of human Hs 578T cells at 10^-5 M incubated for 48 hrs by sulforhodamine B assay; method in brief: as §1
MCF7 = assay: Growth inhibition of human MCF7 cells at 10^-5 M incubated for 48 hrs by sulforhodamine B assay; method in brief: as §1
MDA-MB-231 = assay: Growth inhibition of human MDA-MB-231 cells at 10^-5 M incubated for 48 hrs by sulforhodamine B assay; method in brief: as §1
DU-145 = assay: Growth inhibition of human DU145 cells at 10^-5 M incubated for 48 hrs by sulforhodamine B assay; method in brief: as §1
UO-31 = assay: Growth inhibition of human UO31 cells at 10^-5 M incubated for 48 hrs by sulforhodamine B assay; method in brief: as §2
PC-3 = assay: Growth inhibition of human PC3 cells at 10^-5 M incubated for 48 hrs by sulforhodamine B assay; method in brief: as §1
SN12C = assay: Growth inhibition of human SN12C cells at 10^-5 M incubated for 48 hrs by sulforhodamine B assay; method in brief: as §1
TK-10 = assay: Growth inhibition of human TK10 cells at 10^-5 M incubated for 48 hrs by sulforhodamine B assay; method in brief: as §2
RXF 393 = assay: Growth inhibition of human RXF393 cells at 10^-5 M incubated for 48 hrs by sulforhodamine B assay; method in brief: as §1
ACHN = assay: Growth inhibition of human ACHN cells at 10^-5 M incubated for 48 hrs by sulforhodamine B assay; method in brief: as §1
CAKI-1 = assay: Growth inhibition of human Caki1 cells at 10^-5 M incubated for 48 hrs by sulforhodamine B assay; method in brief: as §1
A498 = assay: Growth inhibition of human A498 cells at 10^-5 M incubated for 48 hrs by sulforhodamine B assay; method in brief: as §1
786-0 = assay: Growth inhibition of human 786-0 cells at 10^-5 M incubated for 48 hrs by sulforhodamine B assay; method in brief: as §1
NCI/ADR-RES = assay: Growth inhibition of human NCI/ADR-RES cells at 10^-5 M incubated for 48 hrs by sulforhodamine B assay; method in brief: as §1
SK-OV-3 = assay: Growth inhibition of human SKOV3 cells at 10^-5 M incubated for 48 hrs by sulforhodamine B assay; method in brief: as §1
OVCAR-8 = assay: Growth inhibition of human OVCAR8 cells at 10^-5 M incubated for 48 hrs by sulforhodamine B assay; method in brief: as §1
OVCAR-4 = assay: Growth inhibition of human OVCAR4 cells at 10^-5 M incubated for 48 hrs by sulforhodamine B assay; method in brief: as §1
OVCAR-5 = assay: Growth inhibition of human OVCAR5 cells at 10^-5 M incubated for 48 hrs by sulforhodamine B assay; method in brief: as §1
IGROV-1 = assay: Growth inhibition of human IGROV1 cells at 10^-5 M incubated for 48 hrs by sulforhodamine B assay; method in brief: as §1
OVCAR-3 = assay: Growth inhibition of human OVCAR3 cells at 10^-5 M incubated for 48 hrs by sulforhodamine B assay; method in brief: as §1
UACC-62 = assay: Growth inhibition of human UACC62 cells at 10^-5 M incubated for 48 hrs by sulforhodamine B assay; method in brief: as §2
SK-MEL-5 = assay: Growth inhibition of human SK-MEL-5 cells at 10^-5 M incubated for 48 hrs by sulforhodamine B assay; method in brief: as §1
UACC-257 = assay: Growth inhibition of human UACC257 cells at 10^-5 M incubated for 48 hrs by sulforhodamine B assay; method in brief: as §2
SK-MEL-28 = assay: Growth inhibition of human SK-MEL-28 cells at 10^-5 M incubated for 48 hrs by sulforhodamine B assay; method in brief: as §1
MDA-MB-435 = assay: Growth inhibition of human MDA-MB-435 cells at 10^-5 M incubated for 48 hrs by sulforhodamine B assay; method in brief: as §1
SK-MEL-2 = assay: Growth inhibition of human SK-MEL-2 cells at 10^-5 M incubated for 48 hrs by sulforhodamine B assay; method in brief: as §1
M14 = assay: Growth inhibition of human M14 cells at 10^-5 M incubated for 48 hrs by sulforhodamine B assay; method in brief: as §1
U-251 = assay: Growth inhibition of human U251 cells at 10^-5 M incubated for 48 hrs by sulforhodamine B assay; method in brief: as §2
LOX IMVI = assay: Growth inhibition of human LOXIMVI cells at 10^-5 M incubated for 48 hrs by sulforhodamine B assay; method in brief: as §1
SNB-19 = assay: Growth inhibition of human SNB19 cells at 10^-5 M incubated for 48 hrs by sulforhodamine B assay; method in brief: as §1
SNB-75 = assay: Growth inhibition of human SNB75 cells at 10^-5 M incubated for 48 hrs by sulforhodamine B assay; method in brief: as §1
SF-539 = assay: Growth inhibition of human SF539 cells at 10^-5 M incubated for 48 hrs by sulforhodamine B assay; method in brief: as §1
SF-268 = assay: Growth inhibition of human SF268 cells at 10^-5 M incubated for 48 hrs by sulforhodamine B assay; method in brief: as §1
SF-295 = assay: Growth inhibition of human SF295 cells at 10^-5 M incubated for 48 hrs by sulforhodamine B assay; method in brief: as §1
SW-620 = assay: Growth inhibition of human SW620 cells at 10^-5 M incubated for 48 hrs by sulforhodamine B assay; method in brief: as §2
HT-29 = assay: Growth inhibition of human HT-29 cells at 10^-5 M incubated for 48 hrs by sulforhodamine B assay; method in brief: as §1
KM12 = assay: Growth inhibition of human KM12 cells at 10^-5 M incubated for 48 hrs by sulforhodamine B assay; method in brief: as §1
HCT-116 = assay: Growth inhibition of human HCT116 cells at 10^-5 M incubated for 48 hrs by sulforhodamine B assay; method in brief: as §1
HCT-15 = assay: Growth inhibition of human HCT15 cells at 10^-5 M incubated for 48 hrs by sulforhodamine B assay; method in brief: as §1
HCC 2998 = assay: Growth inhibition of human HCC2998 cells at 10^-5 M incubated for 48 hrs by sulforhodamine B assay; method in brief: as §1
NCI-H522 = assay: Growth inhibition of human NCI-H522 cells at 10^-5 M incubated for 48 hrs by sulforhodamine B assay; method in brief: as §1
COLO 205 = assay: Growth inhibition of human COLO205 cells at 10^-5 M incubated for 48 hrs by sulforhodamine B assay; method in brief: as §1
NCI-H460 = assay: Growth inhibition of human NCI-H460 cells at 10^-5 M incubated for 48 hrs by sulforhodamine B assay; method in brief: as §1
NCI-H23 = assay: Growth inhibition of human NCI-H23 cells at 10^-5 M incubated for 48 hrs by sulforhodamine B assay; method in brief: as §1
NCI-H322M = assay: Growth inhibition of human NCI-H322M cells at 10^-5 M incubated for 48 hrs by sulforhodamine B assay; method in brief: as §1
NCI-H226 = assay: Growth inhibition of human NCI-H226 cells at 10^-5 M incubated for 48 hrs by sulforhodamine B assay; method in brief: as §1
HOP-62 = assay: Growth inhibition of human HOP62 cells at 10^-5 M incubated for 48 hrs by sulforhodamine B assay; method in brief: as §1
HOP-92 = assay: Growth inhibition of human HOP92 cells at 10^-5 M incubated for 48 hrs by sulforhodamine B assay; method in brief: as §1
A549 = assay: Growth inhibition of human A549/ATCC cells at 10^-5 M incubated for 48 hrs by sulforhodamine B assay; method in brief: as §1
EKVX = assay: Growth inhibition of human EKVX cells at 10^-5 M incubated for 48 hrs by sulforhodamine B assay; method in brief: as §1
SR = assay: Growth inhibition of human SR cells at 10^-5 M incubated for 48 hrs by sulforhodamine B assay; method in brief: as §1
MOLT-4 = assay: Growth inhibition of human MOLT4 cells at 10^-5 M incubated for 48 hrs by sulforhodamine B assay; method in brief: as §1
RPMI-8226 = assay: Growth inhibition of human RPMI8226 cells at 10^-5 M incubated for 48 hrs by sulforhodamine B assay; method in brief: as §1
K562 = assay: Growth inhibition of human K562 cells at 10^-5 M incubated for 48 hrs by sulforhodamine B assay; method in brief: as §1
CCRF-CEM = assay: Growth inhibition of human CCRF-CEM cells at 10^-5 M incubated for 48 hrs by sulforhodamine B assay; method in brief: as §1
HL-60(TB) = assay: Growth inhibition of human HL-60(TB) cells at 10^-5 M incubated for 48 hrs by sulforhodamine B assay
Method in brief: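 Run in the NCI59 cell-line one-dose screen, with each compound tested at a single concentration of 1 × 10−5 M.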

Measured: growth inhibition (GI)

CC[C@H](C)C(=O)O[C@@H]1[C@@H]2[C@@H](OC(=O)C(C)C)[C@@]34O[C@]2(O)[C@@](C)([C@@H](CC(=O)OC)C1(C)C)[C@H]3CC[C@]1(C)C4=CC(=O)O[C@H]1c1ccoc1
inactive: all assays above

CC[C@H](C)C(=O)O[C@@H]1[C@H]2C(=O)[C@](C)([C@H]3CC[C@@]4(C)[C@H](c5ccoc5)OC(=O)C[C@]45O[C@]35[C@@H]2OC(=O)C(C)C)[C@@H](CC(=O)OC)C1(C)C
inactive: all assays above
